From ChEMBL document CHEMBL4130494, “Crassiflorone derivatives that inhibit Trypanosoma brucei glyceraldehyde-3-phosphate dehydrogenase (TbGAPDH) and Trypanosoma cruzi trypanothione reductase (TcTR) and display trypanocidal activity” (Eur J Med Chem, 2017)
Converted amounts (≈) assume the structure as drawn. The source made the active and inactive calls. No cut-off for these calls is given here.

Key:
CYP3A4 = CYP3A4 (Homo sapiens, UniProt P08684); test: Inhibition of human CYP3A4 at 10 uM by P450-Glo assay relative to control; assay type: ADME
Summary of the method: (§1)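 P450-Glo luminescent platform: CYP action on each substrate generates light; decreased light taken as inhibition.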

Trypanosoma brucei = test: Inhibition of Trypanosoma brucei glyceraldehyde-3-phosphate dehydrogenase at 10 uM using GAP as substrate in presence of NAD+ by spectrophotometric method relative to control
Summary of the method: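 Recombinant TbGAPDH (200–300 μg protein) in 10 mM triethanolamine, 1.7 mM NaHCO3, 100 mM KCl, 5 mM MgSO4, 1 mM EDTA, pH 7.6, 25 °C, with 400 μM NAD+, 500 μM KH2PO4, 300 μM GAP; NAD+ reduction followed at 340 nm; inhibitors from DMSO stocks; triplicate; reported as percentage activity.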

CYP2C9 = CYP2C9 (Homo sapiens, UniProt P11712); test: Inhibition of human CYP2C9 at 10 uM by P450-Glo assay relative to control; assay type: ADME; summary of the method: as §1
hERG (KCNH2) = hERG (KCNH2) (Homo sapiens, UniProt Q12809); test: Inhibition of Tracer Red binding to human ERG expressed in membranes at 10 uM by fluorescence polarization assay relative to control; conditions: membranes expressing human ERG, probe Tracer Red
Summary of the method: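 Fluorescence polarization displacement of a high-affinity red fluorescent tracer from hERG channel–containing membrane fraction.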

CYP2C19 = CYP2C19 (Homo sapiens, UniProt P33261); test: Inhibition of human CYP2C19 at 10 uM by P450-Glo assay relative to control; assay type: ADME; summary of the method: as §1
[1] = Solubility in PBS after overnight incubation by nephelometry; assay type: physicochemical
[2] = Solubility in pH 7.4 Hanks simulated body fluid after overnight incubation by nephelometry; assay type: physicochemical
CYP2D6 = CYP2D6 (Homo sapiens, UniProt P10635); test: Inhibition of human CYP2D6 at 10 uM by P450-Glo assay relative to control; assay type: ADME; summary of the method: as §1
[3] = molecular target: Trypanothione reductase (Trypanosoma cruzi) (UniProt P28593); test: Inhibition of Trypanosoma cruzi trypanothione reductase assessed as reduction in NADPH consumption at 10 uM using 100 uM trypanothione disulfide as substrate by spectrophotometric method
Summary of the method: (§2)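 Recombinant TcTR (5–10 mU) at 25 °C in 40 mM HEPES, 1 mM EDTA, pH 7.5, 100 μM NADPH, 5% DMSO; started with trypanothione disulfide; NADPH consumption read at 340 nm; percentage inhibition calculated.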

[4] = Cytotoxicity against human A549 cells assessed as cell growth at 10 uM by CellTiter-Glo assay relative to control; assay type: cell-based; conditions: read-out: Activity
Summary of the method: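 A549 cells; cellular ATP measured by CellTiter-Glo luminescence as a proxy for cell number; paclitaxel 10 μM as positive control.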

[5] = molecular target: Trypanothione reductase (Trypanosoma cruzi) (UniProt P28593); test: Inhibition of Trypanosoma cruzi trypanothione reductase assessed as reduction in NADPH consumption at 10 uM using 40 uM trypanothione disulfide as substrate by spectrophotometric method; summary of the method: as §2
CYP1A2 = molecular target: T1, CYP1A2 (Homo sapiens, UniProt P05177); test: Inhibition of human CYP1A2 at 10 uM by P450-Glo assay relative to control; assay type: ADME; summary of the method: as §1
T1 sequence (P05177 whole entry): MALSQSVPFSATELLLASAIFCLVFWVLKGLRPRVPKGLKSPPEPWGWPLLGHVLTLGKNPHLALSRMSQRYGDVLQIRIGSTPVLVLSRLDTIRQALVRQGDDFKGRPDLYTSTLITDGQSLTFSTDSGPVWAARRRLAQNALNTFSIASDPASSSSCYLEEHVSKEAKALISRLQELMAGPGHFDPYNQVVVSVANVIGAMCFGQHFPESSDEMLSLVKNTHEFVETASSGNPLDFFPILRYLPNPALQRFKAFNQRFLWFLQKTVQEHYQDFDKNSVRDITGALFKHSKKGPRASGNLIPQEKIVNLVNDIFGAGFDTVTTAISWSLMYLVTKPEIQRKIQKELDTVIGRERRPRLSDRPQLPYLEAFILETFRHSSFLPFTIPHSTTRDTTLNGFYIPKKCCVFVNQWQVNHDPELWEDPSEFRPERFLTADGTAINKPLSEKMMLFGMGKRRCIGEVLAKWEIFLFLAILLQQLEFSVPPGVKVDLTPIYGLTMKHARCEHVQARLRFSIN

786-0 = test: Cytotoxicity against human 786-O cells assessed as mitochondrial viability at 10 uM by CMXRos staining based high-content imaging analysis relative to control; assay type: cell-based; conditions: 786-0, 10 µM
Summary of the method: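 786-O cells kept in RPMI-1640 with 2 mM glutamine, 10% FCS, streptomycin and penicillin G; mitochondria of live cells stained with MitoTracker Red CMXRos and imaged by high-content imaging.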

[6] = test system: Trypanosoma brucei brucei; test: Growth inhibition of Trypanosoma brucei brucei Lister 427 bloodstream forms at 5 uM by SYBR Green based assay relative to control; assay type: functional; conditions: read-out: GI
[7] = molecular target: T2, Pteridine reductase, putative (Trypanosoma brucei) (UniProt Q581W1); test: Inhibition of Trypanosoma brucei pteridine reductase 1 assessed as reduction in conversion of dihydrobiopterin to tetrahydrobiopterin at 10 uM up to 50 mins in presence of NADPH by cytochrome c reduction coupled photometric assay relative to control
T2 sequence (whole entry): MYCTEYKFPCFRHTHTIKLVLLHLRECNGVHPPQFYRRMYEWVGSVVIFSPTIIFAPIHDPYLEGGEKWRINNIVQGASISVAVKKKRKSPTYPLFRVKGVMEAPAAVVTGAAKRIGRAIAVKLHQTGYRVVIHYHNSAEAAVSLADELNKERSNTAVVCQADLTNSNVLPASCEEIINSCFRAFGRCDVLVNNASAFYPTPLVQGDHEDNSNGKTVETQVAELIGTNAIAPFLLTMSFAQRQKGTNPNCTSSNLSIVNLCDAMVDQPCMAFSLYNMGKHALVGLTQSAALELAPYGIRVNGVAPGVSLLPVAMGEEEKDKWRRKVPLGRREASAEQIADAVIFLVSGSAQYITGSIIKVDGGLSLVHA

[8] = molecular target: T3, Pteridine reductase 1 (Leishmania major) (UniProt Q01782); test: Inhibition of Leishmania major pteridine reductase 1 assessed as reduction in conversion of dihydrobiopterin to tetrahydrobiopterin at 10 uM up to 50 mins in presence of NADPH by cytochrome c reduction coupled photometric assay relative to control
T3 sequence (whole entry): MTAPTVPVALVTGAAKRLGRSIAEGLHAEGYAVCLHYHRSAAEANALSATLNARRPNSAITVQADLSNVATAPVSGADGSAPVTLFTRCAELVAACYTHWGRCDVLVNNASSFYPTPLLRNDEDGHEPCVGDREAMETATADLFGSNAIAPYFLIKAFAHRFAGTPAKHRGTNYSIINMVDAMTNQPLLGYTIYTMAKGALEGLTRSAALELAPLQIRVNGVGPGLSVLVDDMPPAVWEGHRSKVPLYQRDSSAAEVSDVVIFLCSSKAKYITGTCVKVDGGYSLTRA

[9] = molecular target: Trypanothione reductase (Trypanosoma cruzi) (UniProt P28593); test: Inhibition of Trypanosoma cruzi trypanothione reductase assessed as reduction in NADPH consumption at 2.5 uM using 100 uM trypanothione disulfide as substrate by spectrophotometric method relative to control; summary of the method: as §2
[10] = molecular target: Trypanothione reductase (Trypanosoma cruzi) (UniProt P28593); test: Inhibition of Trypanosoma cruzi trypanothione reductase assessed as reduction in NADPH consumption at 2.5 uM using 40 uM trypanothione disulfide as substrate by spectrophotometric method relative to control; summary of the method: as §2
[11] = molecular target: Trypanothione reductase (Trypanosoma cruzi) (UniProt P28593); test: Inhibition of Trypanosoma cruzi trypanothione reductase assessed as reduction in NADPH consumption at 5 uM using 40 uM trypanothione disulfide as substrate by spectrophotometric method relative to control; summary of the method: as §2
[12] = molecular target: Trypanothione reductase (Trypanosoma cruzi) (UniProt P28593); test: Inhibition of Trypanosoma cruzi trypanothione reductase assessed as reduction in NADPH consumption at 5 uM using 100 uM trypanothione disulfide as substrate by spectrophotometric method relative to control; summary of the method: as §2
[13] = molecular target: T3, Pteridine reductase 1 (Leishmania major); test: Inhibition of Leishmania major pteridine reductase 1 assessed as reduction in conversion of dihydrobiopterin to tetrahydrobiopterin at 25 uM up to 50 mins in presence of NADPH by cytochrome c reduction coupled photometric assay relative to control
[14] = molecular target: T2, Pteridine reductase, putative (Trypanosoma brucei); test: Inhibition of Trypanosoma brucei pteridine reductase 1 assessed as reduction in conversion of dihydrobiopterin to tetrahydrobiopterin at 25 uM up to 50 mins in presence of NADPH by cytochrome c reduction coupled photometric assay relative to control
Trypanothione reductase = Trypanothione reductase (Trypanosoma cruzi, UniProt P28593); test: Inhibition of Trypanosoma cruzi trypanothione reductase assessed as reduction in NADPH consumption using varying levels of trypanothione disulfide as substrate by Lineweaver-Burk plot analysis
Summary of the method: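 Recombinant T. cruzi TR (5-10 mU) at 25 °C in 40 mM HEPES, 1 mM EDTA, pH 7.5, with 100 μM NADPH and 5% DMSO. Reaction started with TS2 and NADPH consumption followed at 340 nm. TS2 varied at 20, 40, 60, 100 and 200 μM without inhibitor and at two fixed inhibitor concentrations. Inhibition type read from Lineweaver-Burk plots. Ki fitted from direct plot by non-linear least squares. Inhibitor assays run at least in duplicate.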

Chain of CYP2D6 (P10635 whole entry): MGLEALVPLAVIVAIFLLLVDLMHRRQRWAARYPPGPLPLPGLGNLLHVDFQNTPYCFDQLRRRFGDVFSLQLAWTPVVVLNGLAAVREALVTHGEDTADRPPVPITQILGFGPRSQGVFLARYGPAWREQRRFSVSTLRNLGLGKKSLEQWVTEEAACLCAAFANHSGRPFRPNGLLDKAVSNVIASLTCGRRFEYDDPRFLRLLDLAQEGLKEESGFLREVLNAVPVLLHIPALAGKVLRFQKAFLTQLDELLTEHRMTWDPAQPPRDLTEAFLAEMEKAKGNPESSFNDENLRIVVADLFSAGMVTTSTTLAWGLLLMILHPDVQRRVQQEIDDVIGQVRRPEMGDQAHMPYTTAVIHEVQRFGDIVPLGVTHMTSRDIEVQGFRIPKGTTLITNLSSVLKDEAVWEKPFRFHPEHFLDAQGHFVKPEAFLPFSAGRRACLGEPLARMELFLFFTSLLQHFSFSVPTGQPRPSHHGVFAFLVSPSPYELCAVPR
Chain of hERG (KCNH2) (Q12809 whole entry): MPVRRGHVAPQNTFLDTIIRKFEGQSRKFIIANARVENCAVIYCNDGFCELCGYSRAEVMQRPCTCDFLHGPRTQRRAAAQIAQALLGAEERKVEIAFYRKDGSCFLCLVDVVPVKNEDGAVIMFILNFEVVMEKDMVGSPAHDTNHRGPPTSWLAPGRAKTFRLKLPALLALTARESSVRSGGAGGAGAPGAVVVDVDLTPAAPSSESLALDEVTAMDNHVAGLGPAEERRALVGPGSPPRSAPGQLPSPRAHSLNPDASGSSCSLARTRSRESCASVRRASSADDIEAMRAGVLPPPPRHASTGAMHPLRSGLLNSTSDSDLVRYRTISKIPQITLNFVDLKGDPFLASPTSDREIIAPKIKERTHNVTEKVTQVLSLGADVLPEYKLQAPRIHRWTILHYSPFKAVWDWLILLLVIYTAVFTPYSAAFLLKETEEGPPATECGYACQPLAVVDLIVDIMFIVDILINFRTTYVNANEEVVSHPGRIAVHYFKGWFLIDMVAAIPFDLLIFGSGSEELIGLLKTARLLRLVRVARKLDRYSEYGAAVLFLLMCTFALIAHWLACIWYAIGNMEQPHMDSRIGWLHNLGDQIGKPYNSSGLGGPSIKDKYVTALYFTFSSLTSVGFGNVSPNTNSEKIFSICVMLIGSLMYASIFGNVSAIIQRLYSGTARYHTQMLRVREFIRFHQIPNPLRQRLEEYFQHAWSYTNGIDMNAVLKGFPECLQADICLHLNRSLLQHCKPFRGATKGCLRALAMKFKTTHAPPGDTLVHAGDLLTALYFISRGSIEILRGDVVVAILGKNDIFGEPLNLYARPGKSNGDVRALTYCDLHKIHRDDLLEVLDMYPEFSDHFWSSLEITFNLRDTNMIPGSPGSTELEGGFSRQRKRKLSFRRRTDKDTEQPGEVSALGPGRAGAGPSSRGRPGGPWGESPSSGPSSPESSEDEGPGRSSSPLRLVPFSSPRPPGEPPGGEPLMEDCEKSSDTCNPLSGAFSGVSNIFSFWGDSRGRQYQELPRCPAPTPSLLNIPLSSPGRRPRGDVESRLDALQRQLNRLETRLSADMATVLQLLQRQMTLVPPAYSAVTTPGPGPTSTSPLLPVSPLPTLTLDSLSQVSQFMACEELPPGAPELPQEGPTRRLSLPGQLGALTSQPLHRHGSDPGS
Chain of CYP2C9 (P11712 whole entry): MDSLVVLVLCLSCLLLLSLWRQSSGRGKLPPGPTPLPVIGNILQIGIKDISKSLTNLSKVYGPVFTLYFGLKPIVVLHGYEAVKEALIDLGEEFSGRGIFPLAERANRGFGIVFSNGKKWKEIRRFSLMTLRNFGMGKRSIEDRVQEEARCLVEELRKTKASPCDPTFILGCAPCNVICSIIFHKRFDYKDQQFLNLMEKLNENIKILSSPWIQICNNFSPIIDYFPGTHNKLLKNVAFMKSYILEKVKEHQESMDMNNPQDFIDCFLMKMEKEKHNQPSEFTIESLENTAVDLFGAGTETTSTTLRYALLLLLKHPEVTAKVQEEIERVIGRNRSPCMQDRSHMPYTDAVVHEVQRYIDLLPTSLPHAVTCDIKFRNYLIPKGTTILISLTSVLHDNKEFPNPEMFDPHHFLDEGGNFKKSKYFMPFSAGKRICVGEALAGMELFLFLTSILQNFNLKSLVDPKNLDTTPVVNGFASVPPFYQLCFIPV
Chain of CYP3A4 (P08684 whole entry): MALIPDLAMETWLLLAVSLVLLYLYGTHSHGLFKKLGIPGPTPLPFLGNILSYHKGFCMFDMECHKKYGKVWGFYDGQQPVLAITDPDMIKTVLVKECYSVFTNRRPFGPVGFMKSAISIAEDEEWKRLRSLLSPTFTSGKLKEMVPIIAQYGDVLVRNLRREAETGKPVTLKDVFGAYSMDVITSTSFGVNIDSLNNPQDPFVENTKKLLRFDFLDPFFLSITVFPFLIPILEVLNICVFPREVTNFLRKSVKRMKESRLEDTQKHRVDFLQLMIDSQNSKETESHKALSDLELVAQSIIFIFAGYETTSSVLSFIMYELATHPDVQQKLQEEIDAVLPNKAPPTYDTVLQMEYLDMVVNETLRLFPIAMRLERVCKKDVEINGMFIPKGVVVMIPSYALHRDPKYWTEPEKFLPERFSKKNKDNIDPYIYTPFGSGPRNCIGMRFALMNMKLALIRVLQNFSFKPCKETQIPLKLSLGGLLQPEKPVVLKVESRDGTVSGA
Chain of Trypanothione reductase (Trypanosoma cruzi) (P28593 whole entry, looked up): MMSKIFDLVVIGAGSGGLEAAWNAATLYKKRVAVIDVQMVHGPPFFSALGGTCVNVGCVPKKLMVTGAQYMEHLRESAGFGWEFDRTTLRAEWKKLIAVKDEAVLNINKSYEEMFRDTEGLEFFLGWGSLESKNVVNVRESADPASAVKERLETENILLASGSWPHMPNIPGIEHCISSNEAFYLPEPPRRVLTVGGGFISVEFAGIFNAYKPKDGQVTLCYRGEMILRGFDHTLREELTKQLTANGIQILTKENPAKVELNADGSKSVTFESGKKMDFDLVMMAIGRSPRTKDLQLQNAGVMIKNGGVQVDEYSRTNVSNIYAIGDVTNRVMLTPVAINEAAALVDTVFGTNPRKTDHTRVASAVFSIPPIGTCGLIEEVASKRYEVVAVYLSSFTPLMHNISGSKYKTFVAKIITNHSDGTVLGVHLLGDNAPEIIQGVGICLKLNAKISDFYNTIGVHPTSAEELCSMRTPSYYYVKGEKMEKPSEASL
Chain of CYP2C19 (P33261 whole entry): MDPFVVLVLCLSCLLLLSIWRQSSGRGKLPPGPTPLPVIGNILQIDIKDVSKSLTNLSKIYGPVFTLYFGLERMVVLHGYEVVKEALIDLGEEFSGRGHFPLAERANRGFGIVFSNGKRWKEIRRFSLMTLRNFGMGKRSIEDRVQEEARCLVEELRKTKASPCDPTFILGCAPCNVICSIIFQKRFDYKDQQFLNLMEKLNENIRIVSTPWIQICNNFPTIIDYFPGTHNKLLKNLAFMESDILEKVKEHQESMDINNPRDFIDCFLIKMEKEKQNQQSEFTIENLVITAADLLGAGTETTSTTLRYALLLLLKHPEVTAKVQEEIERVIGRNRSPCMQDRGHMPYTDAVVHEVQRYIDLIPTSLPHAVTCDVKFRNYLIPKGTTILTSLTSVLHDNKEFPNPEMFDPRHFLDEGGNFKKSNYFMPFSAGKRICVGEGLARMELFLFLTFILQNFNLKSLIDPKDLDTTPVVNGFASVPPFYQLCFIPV
Chain of Trypanothione reductase (P28593 whole entry): as the sequence (P28593 whole entry, looked up) above

Row | Structure (SMILES) | inhibition at 10 µM (CYP3A4) [%] | inhibition (Trypanosoma brucei) | inhibition at 10 µM (CYP2C9) [%] | inhibition at 10 µM (hERG (KCNH2)) [%] | inhibition at 10 µM (CYP2C19) [%] | solubility kinetic [1] [µM] | solubility kinetic [2] [µM] | inhibition at 10 µM (CYP2D6) [%] | inhibition [3] [%] | viability at 10 µM [4] [%] | inhibition [5] [%] | inhibition at 10 µM (CYP1A2) [%] | Activity (786-0) [%] | inhibition [8] [%] | further results
1 | CC(=O)Oc1cccc2c1C(=O)c1c(oc3c1c(=O)oc1ccccc13)C2=O | 88.2 | inactive | 92.5 | 4.02 | 103 | 35 (≈ 13.1 µg/mL) | 35 (≈ 13.1 µg/mL) | 106 | 37 | 157 | 37.2 | 94.6 | 98.86 | – | –
2 | COc1cccc2c1C(=O)c1c(oc3c1c(=O)oc1ccccc13)C2=O | 22.1 | 88% | 61.6 | -58 | 71 | 70 (≈ 24.2 µg/mL) | 35 (≈ 12.1 µg/mL) | 101 | 8.1 | 130 | 20.6 | 87.2 | 96.22 | 2.98 | inhibition of growth at 5 µM [6]: 29%; inhibition [7]: -6.79%
3 | O=C1c2cccc(O)c2C(=O)c2c1oc1c2c(=O)oc2ccccc21 | 9.44 | – | 44.6 | 19.5 | 83.8 | 14 (≈ 4.65 µg/mL) | 35 (≈ 11.6 µg/mL) | 95.2 | – | 167 | – | 40.8 | 85.82 | -5.5 | inhibition [9]: 11.6%; inhibition [10]: 42.9%
4 | CC(=O)Oc1cccc2c1C(=O)c1oc3c(c1C2=O)c(=O)oc1ccccc13 | 88.7 | inactive | 99.2 | 86.8 | 109 | 35 (≈ 13.1 µg/mL) | 35 (≈ 13.1 µg/mL) | 108 | – | 183 | – | 93.5 | 90.52 | – | inhibition of growth at 5 µM [6]: 38%; inhibition [11]: 41%; inhibition [12]: 35.2%
5 | O=C1c2cc3ccccc3cc2C(=O)c2c1oc1c2c(=O)oc2ccccc21 | 7.93 | inactive | 42.4 | 9.77 | 35.7 | 35 (≈ 12.8 µg/mL) | 70 (≈ 25.6 µg/mL) | 55 | 7.9 | 140 | 2.1 | 38.5 | 89.59 | 5.16 | inhibition [7]: 6.11%
6 | O=C1c2ccccc2C(=O)c2c1oc1c2c(=O)oc2ccccc21 | 14.8 | – | 32.4 | -20.3 | 46.1 | 70 (≈ 22.1 µg/mL) | 70 (≈ 22.1 µg/mL) | 71 | – | 146 | – | 48.2 | 89.15 | – | inhibition [13]: -0.4%; inhibition [14]: -6.44%; inhibition [11]: 19.1%; inhibition [12]: 18%
7 | O=C1C=C(Oc2ccccc2)C(=O)c2ccccc21 | – | Active | – | – | – | – | – | – | 29 | – | 23 | – | – | – | –
8 | c1cc2cc(-c3ccc(C4(N5CCCC5)CCCCC4)s3)ccc2[nH]1 | – | – | – | – | – | – | – | – | – | – | – | – | – | – | Ki (Trypanothione reductase): 4 µM
